From ChEMBL document CHEMBL1133285, “Simple bi- and tricyclic inhibitors of human steroid 5alpha-reductase” (Bioorg Med Chem Lett, 2000)

Key:
[1] = biological target: T1, 3-oxo-5-alpha-steroid 4-dehydrogenase 1 (Homo sapiens, UniProt P18405); assay: In vitro inhibitory activity against Steroid 5-alpha-reductase type I
T1 sequence (P18405 whole entry): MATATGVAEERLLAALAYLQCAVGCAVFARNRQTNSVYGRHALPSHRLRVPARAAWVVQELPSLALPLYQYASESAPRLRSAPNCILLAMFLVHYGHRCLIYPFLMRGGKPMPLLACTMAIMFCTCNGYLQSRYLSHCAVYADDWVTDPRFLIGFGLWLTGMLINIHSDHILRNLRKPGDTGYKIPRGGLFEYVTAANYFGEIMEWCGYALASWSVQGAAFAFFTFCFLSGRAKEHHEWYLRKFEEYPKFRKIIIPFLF

[2] = biological target: T2, 3-oxo-5-alpha-steroid 4-dehydrogenase 2 (Homo sapiens) (UniProt P31213); assay: In vitro inhibitory activity against Steroid 5-alpha-reductase type 2 at a concentration of 40 uM
T2 sequence (whole entry): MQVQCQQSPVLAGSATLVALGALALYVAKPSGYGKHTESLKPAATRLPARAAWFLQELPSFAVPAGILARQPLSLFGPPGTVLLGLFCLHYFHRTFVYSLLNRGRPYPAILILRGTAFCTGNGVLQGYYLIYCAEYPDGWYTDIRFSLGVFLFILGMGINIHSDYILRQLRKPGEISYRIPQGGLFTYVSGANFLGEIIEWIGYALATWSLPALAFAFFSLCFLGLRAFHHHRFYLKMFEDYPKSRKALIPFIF

[3] = biological target: T3, 3-oxo-5-alpha-steroid 4-dehydrogenase 2 (Homo sapiens, UniProt P31213); assay: In vitro inhibitory activity against Steroid 5-alpha-reductase type 2
T3 sequence (P31213 whole entry): T2 sequence (whole entry)
Outline: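 Type 2 SR enzyme preparation, with inhibitors prepared and tested as in the type 1 assay. The mixture of labelled (80 nM) and unlabelled testosterone substrate is incubated 1 h at 37 °C. Androgens are separated by HPLC and quantified by in-line flow radioactivity detection. The assay is calibrated with known type 2 inhibitors.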

[4] = biological target: T2, 3-oxo-5-alpha-steroid 4-dehydrogenase 2 (Homo sapiens); assay: In vitro inhibitory activity against Steroid 5-alpha-reductase type 2 at a concentration of 10 uM

IC50 [1] [µM] | inhibition [2] [%] | IC50 [3] [µM] | inhibition [4] [%] | Structure (SMILES)
1.69 |  |  |  | CN1CC(c2ccc(Cl)cc2)CCC1=O (centres undefined)
0.12 |  |  |  | CN1C(=O)CC[C@@]2(C)C1=CCc1cc(Cl)ccc12
3.36 | 14 |  |  | CN1CC(c2ccc(Cl)cc2)CCC1=S (centres undefined)
1.45 | 19.9 |  |  | CN1C(=S)CC[C@@H]2c3ccccc3CC[C@H]21
0.152 |  | 0.34 |  | O=C(O)c1ccc2c(c1)CCc1cc(/C=C/c3ccccc3)ccc1-2
0.302 |  | 0.579 |  | CN1CC(c2ccc(/N=N/c3ccccc3)cc2)CCC1=O (centres undefined)
 |  |  | 20 | O=C(O)c1ccc2c(c1)CCc1cc(Br)ccc1-2
2.48 | 13.5 |  |  | CN1CC(c2ccccc2)CCC1=O (centres undefined)
0.183 | 21.6 |  |  | CN1C(=S)CC[C@]2(C)c3ccc(Cl)cc3CC[C@@H]12
0.107 |  | 0.617 |  | CN1CC(c2ccc(/C=C/c3ccccc3)cc2)CCC1=O (centres undefined)
0.377 | 13.2 |  |  | CN1C(=S)CC[C@@]2(C)C1=CCc1cc(Cl)ccc12
